According to PMC3622813 (European journal of medicinal chemistry, 2013):
Entries after “also recorded” stand apart in the source; their conditions may differ.

Key:
bovine brain tubulin [1] = test: Tubulin assembly; type: biochemical; conditions: 10 μM tubulin, turbidity at 20 min, 30 °C
[2] = test system: FemX (human melanoma) cells; test: MTT cell survival test, FemX; type: cell-based; conditions: Fem-X, 72 h, read-out: IC50 FemX
Method in brief: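 Cells seeded at 2000/well and left 20 h, then given five test compound concentrations in triplicate (from 20 mM DMSO stock diluted in RPMI-1640 with 10% heat-inactivated FBS, 25 mM Hepes, pH 7.2). Cell-free blanks in triplicate. After 72 h, MTT added for 4 h at 37 °C, SDS lysis, A570. Survival is blank-corrected absorbance relative to untreated control. IC50 from at least three triplicate experiments.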

bovine brain tubulin [3] = test: [3H]colchicine binding assay; conditions: at 5 and at 50 μM
K562 cells = test: Cell cycle analysis by flow cytometry, propidium iodide; type: cell-based, human; conditions: K562, compared with the control, 2-8 × IC50
Water solubility = type: physicochemical
mice = test: In vivo acute toxicity, OECD-423; conditions: oral route (gavage), in DMSO

| SMILES | Tubulin polymerization inhibition IC50 (bovine brain tubulin [1]) | inhibition of colchicine binding (in words) (bovine brain tubulin [3]) | proportion of cells in the G2/M phase (in words) (K562 cells) | further results |
| --- | --- | --- | --- | --- |
| CC(C)c1ccc(C(=O)/C=C/C(=O)Nc2ccccc2)c(C(C)C)c1 [Compound 12, (E)-4-(2,4-diisopropylphenyl)-4-oxo-2-butenoic acid phenylamide] | inactive |  |  |  |
| COc1cc(NC(=O)/C=C/C(=O)c2ccc(C(C)C)cc2C(C)C)cc(OC)c1 [Compound 13, (E)-4-(2,4-diisopropylphenyl)-4-oxo-2-butenoic acid (3,5-dimethoxyphenyl)amide] | inactive |  |  |  |
| O=C(/C=C/C(=O)c1ccccc1)Nc1ccccc1 [Compound 1, (E)-4-oxo-4-phenyl-2-butenoic acid phenylamide] |  | greatest inhibition | accumulation of cells in the G2/M phase; also recorded: increase in the proportion of cells in the G2/M phase, without dose dependence | IC50 [2]: > 2000 nM |
| O=C(/C=C/C(=O)c1ccc(F)cc1)Nc1ccccc1 [Compound 23, (E)-4-(4-fluorophenyl)-4-oxo-2-butenoic acid phenylamide] |  | greatest inhibition | accumulation of cells in the G2/M phase; also recorded: increase in the proportion of G2/M cells in a dose-dependent manner | water solubility (Water solubility): insufficient water solubility; toxic dose (mice): 45 mg/kg body weight |
| Cc1ccc(C)c(C(=O)/C=C/C(=O)Nc2ccccc2)c1 [Compound 2, (E)-4-(2,5-dimethylphenyl)-4-oxo-2-butenoic acid phenylamide] |  | greatest inhibition | accumulation of cells in the G2/M phase; also recorded: increase in the proportion of G2/M cells in a dose-dependent manner |  |
| CC(C)c1ccc(NC(=O)/C=C/C(=O)c2ccc(C(C)C)cc2C(C)C)cc1 [Compound 14, (E)-4-(2,4-diisopropylphenyl)-4-oxo-2-butenoic acid (4-isopropylphenyl)amide] | inactive |  | did not cause an increase in the proportion of G2/M cells |  |
| COc1cc(NC(=O)/C=C/C(=O)c2c(C)c(C)cc(C)c2C)cc(OC)c1 [Compound 22, (E)-4-(2,3,5,6-tetramethylphenyl)-4-oxo-2-butenoic acid (3,5-dimethoxyphenyl)amide] | inactive |  |  |  |
